Reference: ChEMBL document CHEMBL3124924, “Bifunctional ethyl 2-amino-4-methylthiazole-5-carboxylate derivatives: synthesis and in vitro biological evaluation as antimicrobial and anticancer agents” (2014)

Legend:
Assay type in all cases: functional
CCRF-CEM = test: Cytotoxicity against human CCRF-CEM cells assessed as growth inhibition at 10 uM after 48 hrs by SRB assay; settings: read-out: GI
Procedure, shortened: (§1)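 NCI-60 one-dose primary screen run by the NCI Drug Evaluation Branch across the full 60-line panel. Single high-dose treatment with 48 h continuous drug exposure. Cell growth estimated by sulforhodamine B protein staining. Results given as percent growth of treated cells and expressed as percentage growth inhibition.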

[1] = Cytotoxicity against human Hs578T cells assessed as growth inhibition at 10 uM after 48 hrs by SRB assay; settings: Hs-578T, read-out: GI; procedure, shortened: as §1
PC-3 = test: Cytotoxicity against human PC3 cells assessed as growth inhibition at 10 uM after 48 hrs by SRB assay; settings: PC-3, 48 h, read-out: GI; procedure, shortened: as §1
SW-620 = test: Cytotoxicity against human SW620 cells assessed as growth inhibition at 10 uM after 48 hrs by SRB assay; settings: SW-620, 48 h, read-out: GI; procedure, shortened: as §1
HT-29 = test: Cytotoxicity against human HT-29 cells assessed as growth inhibition at 10 uM after 48 hrs by SRB assay; settings: HT-29, 48 h, read-out: GI; procedure, shortened: as §1
UACC-62 = test: Cytotoxicity against human UACC62 cells assessed as growth inhibition at 10 uM after 48 hrs by SRB assay; settings: UACC-62, 48 h, read-out: GI; procedure, shortened: as §1
[2] = Cytotoxicity against human NCI-ADR-RES cells assessed as growth inhibition at 10 uM after 48 hrs by SRB assay; settings: read-out: GI; procedure, shortened: as §1
IGROV-1 = test: Cytotoxicity against human IGROV1 cells assessed as growth inhibition at 10 uM after 48 hrs by SRB assay; settings: IGROV-1, 48 h, read-out: GI; procedure, shortened: as §1
T47D = test: Cytotoxicity against human T47D cells assessed as growth inhibition at 10 uM after 48 hrs by SRB assay; settings: read-out: GI; procedure, shortened: as §1
HCT-15 = test: Cytotoxicity against human HCT15 cells assessed as growth inhibition at 10 uM after 48 hrs by SRB assay; settings: HCT-15, 48 h, read-out: GI; procedure, shortened: as §1
SK-MEL-5 = test: Cytotoxicity against human SK-MEL-5 cells assessed as growth inhibition at 10 uM after 48 hrs by SRB assay; settings: SK-MEL-5, 48 h, read-out: GI; procedure, shortened: as §1
LOX IMVI = test: Cytotoxicity against human LOXIMVI cells assessed as growth inhibition at 10 uM after 48 hrs by SRB assay; settings: read-out: GI; procedure, shortened: as §1
NCI-H322M = test: Cytotoxicity against human NCI-H322M cells assessed as growth inhibition at 10 uM after 48 hrs by SRB assay; settings: read-out: GI; procedure, shortened: as §1
SR = test: Cytotoxicity against human SR cells assessed as growth inhibition at 10 uM after 48 hrs by SRB assay; settings: read-out: GI; procedure, shortened: as §1
RPMI-8226 = test: Cytotoxicity against human RPMI8226 cells assessed as growth inhibition at 10 uM after 48 hrs by SRB assay; settings: RPMI-8226, 48 h, read-out: GI; procedure, shortened: as §1
MCF7 = test: Cytotoxicity against human MCF7 cells assessed as growth inhibition at 10 uM after 48 hrs by SRB assay; settings: MCF7, 48 h, read-out: GI; procedure, shortened: as §1
K562 = test: Cytotoxicity against human K562 cells assessed as growth inhibition at 10 uM after 48 hrs by SRB assay; settings: K562, 48 h, read-out: GI; procedure, shortened: as §1
A498 = test: Cytotoxicity against human A498 cells assessed as growth inhibition at 10 uM after 48 hrs by SRB assay; settings: A498, 48 h, read-out: GI; procedure, shortened: as §1
HCT-116 = test: Cytotoxicity against human HCT116 cells assessed as growth inhibition at 10 uM after 48 hrs by SRB assay; settings: HCT-116, 48 h, read-out: GI; procedure, shortened: as §1
SNB-75 = test: Cytotoxicity against human SNB75 cells assessed as growth inhibition at 10 uM after 48 hrs by SRB assay; settings: SNB-75, 48 h, read-out: GI; procedure, shortened: as §1
MOLT-4 = test: Cytotoxicity against human MOLT4 cells assessed as growth inhibition at 10 uM after 48 hrs by SRB assay; settings: MOLT-4, 48 h, read-out: GI; procedure, shortened: as §1
NCI-H522 = test: Cytotoxicity against human NCI-H522 cells assessed as growth inhibition at 10 uM after 48 hrs by SRB assay; settings: NCI-H522, 48 h, read-out: GI; procedure, shortened: as §1
U-251 = test: Cytotoxicity against human U251 cells assessed as growth inhibition at 10 uM after 48 hrs by SRB assay; settings: U-251, 48 h, read-out: GI; procedure, shortened: as §1
NCI-H226 = test: Cytotoxicity against human NCI-H226 cells assessed as growth inhibition at 10 uM after 48 hrs by SRB assay; settings: NCI-H226, 48 h, read-out: GI; procedure, shortened: as §1
HOP-92 = test: Cytotoxicity against human HOP92 cells assessed as growth inhibition at 10 uM after 48 hrs by SRB assay; settings: HOP-92, 48 h, read-out: GI; procedure, shortened: as §1
[3] = Cytotoxicity against human UO31 cells assessed as growth inhibition at 10 uM after 48 hrs by SRB assay; settings: UO-31, 48 h, read-out: GI; procedure, shortened: as §1
HCC 2998 = test: Cytotoxicity against human HCC2998 cells assessed as growth inhibition at 10 uM after 48 hrs by SRB assay; settings: HCC 2998, 48 h, read-out: GI; procedure, shortened: as §1
SN12C = test: Cytotoxicity against human SN12C cells assessed as growth inhibition at 10 uM after 48 hrs by SRB assay; settings: read-out: GI; procedure, shortened: as §1
SK-MEL-2 = test: Cytotoxicity against human SK-MEL-2 cells assessed as growth inhibition at 10 uM after 48 hrs by SRB assay; settings: SK-MEL-2, 48 h, read-out: GI; procedure, shortened: as §1
SF-268 = test: Cytotoxicity against human SF268 cells assessed as growth inhibition at 10 uM after 48 hrs by SRB assay; settings: SF-268, 48 h, read-out: GI; procedure, shortened: as §1
MDA-MB-468 = test: Cytotoxicity against human MDA-MB-468 cells assessed as growth inhibition at 10 uM after 48 hrs by SRB assay; settings: MDA-MB-468, 48 h, read-out: GI; procedure, shortened: as §1

For `Cc1nc(N)sc1C(=O)NCCO`, the inhibition of growth at 10 µM (CCRF-CEM) was 40%, the inhibition of growth at 10 µM [1] was < 10% and the inhibition of growth at 10 µM (PC-3) was < 10%. The inhibition of growth at 10 µM (SW-620) was < 10%, the inhibition of growth at 10 µM (HT-29) was < 10% and the inhibition of growth at 10 µM (UACC-62) was 7.33%. The inhibition of growth at 10 µM [2] was < 10%, the inhibition of growth at 10 µM (IGROV-1) was < 10% and the inhibition of growth at 10 µM (T47D) was < 10%. For the same molecule, the inhibition of growth at 10 µM (HCT-15) was < 10%, the inhibition of growth at 10 µM (SK-MEL-5) was < 10% and the inhibition of growth at 10 µM (LOX IMVI) was < 10%. The inhibition of growth at 10 µM (NCI-H322M) was < 10%, the inhibition of growth at 10 µM (SR) was < 10% and the inhibition of growth at 10 µM (RPMI-8226) was < 10%. For the same molecule, the inhibition of growth at 10 µM (MCF7) was 2.13%, the inhibition of growth at 10 µM (K562) was < 10% and the inhibition of growth at 10 µM (A498) was < 10%. The inhibition of growth at 10 µM (HCT-116) was 2.49%, the inhibition of growth at 10 µM (SNB-75) was < 10% and the inhibition of growth at 10 µM (MOLT-4) was < 10%. For the same molecule, the inhibition of growth at 10 µM (NCI-H522) was 65.4%, the inhibition of growth at 10 µM (U-251) was < 10% and the inhibition of growth at 10 µM (NCI-H226) was 3.91%. The inhibition of growth at 10 µM (HOP-92) was 82.1%, the inhibition of growth at 10 µM [3] was 20% and the inhibition of growth at 10 µM (HCC 2998) was < 10%. For the same molecule, the inhibition of growth at 10 µM (SN12C) was < 10%, the inhibition of growth at 10 µM (SK-MEL-2) was 87.4% and the inhibition of growth at 10 µM (SF-268) was 2.48%. The inhibition of growth at 10 µM (MDA-MB-468) was 3.17%.
